{"source": "paper PMC5221453", "about": "(British Journal of Pharmacology, 2016)", "key": {"human S1P1 receptor": {"biological_target": "human S1P1 receptor (Homo sapiens, UniProt P21453)", "sequence (P21453 whole entry)": "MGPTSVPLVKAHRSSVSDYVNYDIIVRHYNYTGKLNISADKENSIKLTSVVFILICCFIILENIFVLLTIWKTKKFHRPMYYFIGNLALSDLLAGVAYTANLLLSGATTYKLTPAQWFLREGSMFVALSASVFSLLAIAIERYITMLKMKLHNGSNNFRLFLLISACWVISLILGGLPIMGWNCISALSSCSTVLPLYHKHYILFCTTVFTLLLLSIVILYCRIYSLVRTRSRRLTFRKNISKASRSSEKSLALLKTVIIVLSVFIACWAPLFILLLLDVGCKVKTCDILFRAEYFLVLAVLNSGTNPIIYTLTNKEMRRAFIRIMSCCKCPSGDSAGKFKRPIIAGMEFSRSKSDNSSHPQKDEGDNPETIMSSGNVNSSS", "assay": "Ca2+ mobilization assay, human S1P1 receptor-expressing cells", "assay_type": "cell-based"}, "cynomolgus monkeys": {"system": "cynomolgus monkeys", "assay_type": "in vivo, cynomolgus monkeys (Macaca fascicularis)", "conditions": "conscious monkeys, oral, doses up to 30 mg·kg^−1"}, "healthy subjects [1]": {"system": "healthy subjects", "assay": "Phase I multiple ascending dose trial: peripheral lymphocyte counts", "assay_type": "in vivo, human", "conditions": "0.75 mg, day 21", "method_in_brief": "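Healthy men received oral test compound (0.125–0.75 mg) or placebo for 21 days in the fed state. Absolute lymphocyte counts were taken at screening and on days −2, 1–12, 14, 16, 18, 20–25, 28, 35, 42, 56 and 70.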"}, "healthy subjects [2]": {"system": "healthy subjects", "assay": "Phase I multiple ascending dose trial: heart rate and ECG", "assay_type": "in vivo, human", "method_in_brief": "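Healthy men received oral test compound at 0.125–0.75 mg or placebo for 21 days, fed. Heart rate came from 24 h 12-lead Holter ECG against a day −1 baseline, with telemetry on day 1. Mean hourly rate was fitted by a linear mixed model with a pre-dose covariate. The 1–12 h nadir was compared by ANCOVA (day −1 covariate), giving LS mean differences versus placebo with 95% CI.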"}, "[3]": {"assay": "Phase I multiple ascending dose trial: pharmacokinetic assessment", "assay_type": "in vivo, human", "method_in_brief": "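Healthy men received oral test compound (0.125–0.75 mg, 10 per dose) for 21 days, fed. Blood was sampled on days 1–12, 14, 16, 18, 20–25, 28, 35, 42, 56 and 70. Parent and phosphate metabolite were measured in plasma and urine by validated LC/MS/MS, with LLOQ 0.05 ng·mL−1.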"}, "healthy subjects [4]": {"system": "healthy subjects", "assay": "Phase I multiple ascending dose trial: adverse events", "assay_type": "in vivo, human", "method_in_brief": "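Randomized, double-blind, placebo-controlled, parallel multiple-ascending-dose study in healthy men aged 18–45. Oral test compound was given at 0.125, 0.25, 0.5 or 0.75 mg (10 subjects per dose) or placebo (n = 10) over 21 days in the fed state. Follow-up visits were on days 28, 35, 42, 56 and 70. Adverse events were recorded throughout the study.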"}, "[5]": {"system": "cardiac Na+ and Ca2+ channels in HCMs", "assay": "Cardiac Na+ and Ca2+ channels in HCMs", "assay_type": "cell-based, human", "conditions": "data not shown"}, "humans [6]": {"system": "humans", "conditions": "clinical dose 0.5 mg, ref Schmouder et al., 2012; cited from earlier work"}, "humans [7]": {"system": "humans", "conditions": "cited from earlier work; for decrease in the lymphocyte count: psoriasis patients, ref Vaclavkova et al., 2014"}, "human S1P4 receptor": {"biological_target": "T1, human S1P4 receptor (Homo sapiens, UniProt O95977)", "T1 sequence (O95977 1-384)": "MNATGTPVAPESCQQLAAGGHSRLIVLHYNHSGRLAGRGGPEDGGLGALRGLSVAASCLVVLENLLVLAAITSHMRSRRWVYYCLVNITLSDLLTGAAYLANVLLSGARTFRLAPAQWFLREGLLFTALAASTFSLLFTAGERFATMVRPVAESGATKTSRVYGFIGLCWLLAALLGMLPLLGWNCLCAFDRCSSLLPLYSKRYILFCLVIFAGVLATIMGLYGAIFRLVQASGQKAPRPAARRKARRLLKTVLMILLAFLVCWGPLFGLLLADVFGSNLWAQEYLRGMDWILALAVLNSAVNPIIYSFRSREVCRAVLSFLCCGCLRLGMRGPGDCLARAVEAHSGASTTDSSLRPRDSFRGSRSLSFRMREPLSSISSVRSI", "assay": "Ca2+ mobilization assay, human S1P4 receptor-expressing cells", "assay_type": "cell-based"}, "[8]": {"assay": "Tissue distribution in rats", "assay_type": "in vivo, SD rats", "conditions": "rat, single oral 1 mg·kg^−1 of amiselimod or fingolimod", "method_in_brief": "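SD rats fasted 15 h received a single oral 1 mg·kg−1 test compound without anaesthesia. Rats killed at 24 or 48 h were fed at 8 h. Plasma and heart homogenates underwent solid-phase extraction. Parent and phosphate metabolite were measured by LC–MS/MS. Parameters were derived by non-compartmental analysis. Dosing/sampling and analysis were done by separate researchers unaware of treatment.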"}, "human S1P3 receptor": {"biological_target": "human S1P3 receptor (Homo sapiens, UniProt Q99500)", "sequence (Q99500 whole entry)": "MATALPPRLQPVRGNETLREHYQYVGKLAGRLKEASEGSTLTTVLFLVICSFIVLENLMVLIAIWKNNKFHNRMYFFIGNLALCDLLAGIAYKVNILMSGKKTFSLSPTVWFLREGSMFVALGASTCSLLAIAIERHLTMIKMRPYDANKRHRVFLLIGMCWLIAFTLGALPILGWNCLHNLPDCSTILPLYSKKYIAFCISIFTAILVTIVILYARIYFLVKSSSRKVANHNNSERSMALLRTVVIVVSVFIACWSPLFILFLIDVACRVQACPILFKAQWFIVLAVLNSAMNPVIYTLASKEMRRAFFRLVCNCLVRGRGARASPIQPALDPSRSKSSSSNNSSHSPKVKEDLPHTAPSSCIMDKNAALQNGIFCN", "assay": "Ca2+ mobilization assay, human S1P3 receptor-expressing cells", "assay_type": "cell-based"}, "[9]": {"system": "GIRK channels in human atrial myocytes", "assay": "Human GIRK channel assay in human atrial myocytes", "assay_type": "cell-based", "conditions": "20 μmol·L^−1 carbachol", "method_in_brief": "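Atrial myocytes were isolated from a human atrial specimen taken during cardiac surgery. GIRK current was recorded by whole-cell patch clamp at 37 ± 1°C and elicited by rapid superfusion with 20 μmol·L−1 carbachol. Current was read on a pulse to −100 mV from a −90 mV holding potential. Values were normalized to the carbachol-evoked increase. Four myocytes per condition were analysed by a blinded researcher.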"}, "[10]": {"conditions": "humans, ref Gergely et al., 2012, Brooks et al., 2013, Brossard et al.; cited from earlier work"}, "[11]": {"conditions": "healthy subjects receiving amiselimod, all doses"}}, "note": "Like-named read-outs stand apart in the source and are kept apart here.", "data": [{"smiles": "CCCCCCCOc1ccc(CCC(N)(CO)CO)cc1C(F)(F)F.Cl", "note": "[Amiselimod, 2‐amino‐2‐{2‐[4‐(heptyloxy)‐3‐(trifluoromethyl)phenyl]ethyl}propan‐1,3‐diol hydrochloride]", "values": [{"measurement": "EC50", "setting": "human S1P1 receptor", "value": "> 1000", "unit": "nM"}, {"measurement": "agonist activity at S1P1 receptors", "setting": "human S1P1 receptor; up to 1000 nmol·L^−1", "value": "no agonist activity"}, {"measurement": "effect on blood pressure", "setting": "cynomolgus monkeys", "value": "did not affect"}, {"measurement": "effects on heart rate or ECG parameters (PR interval, QRS duration, QT interval, QTc)", "setting": "cynomolgus monkeys", "value": "no effects"}, {"measurement": "decrease in trough lymphocyte counts", "setting": "healthy subjects [1]", "value": 60, "unit": "%"}, {"measurement": "nadir (1–12 h) mean hourly heart rate, LS mean", "setting": "healthy subjects [2]; 0.5 mg, day 1", "value": 62.213, "unit": "bpm"}, {"measurement": "nadir (1–12 h) mean hourly heart rate, LS mean", "setting": "healthy subjects [2]; 0.75 mg, day 1", "value": 61.952, "unit": "bpm"}, {"measurement": "ECG Holter transient AV conduction abnormalities, subjects", "setting": "healthy subjects [2]; 0.125–0.75 mg", "value": "five subjects"}, {"measurement": "PR interval, QRS width, QT interval, QTcB interval, QTcF interval and RR interval", "setting": "healthy subjects [2]; 0.125–0.75 mg", "value": "not affected"}, {"measurement": "decrease in heart rate versus placebo", "setting": "healthy subjects [2]; up to the 0.75 mg dose, day 1", "value": "no significant decrease"}, {"measurement": "accumulation ratios (range)", "setting": "[3]; healthy subjects, after 21 day dosing", "value": "16–29"}, {"measurement": "administered dose excreted in the urine", "setting": "[3]; healthy subjects, day 21", "value": "Less than 0.2%"}, {"measurement": "mean t1/2", "setting": "[3]; healthy subjects, plasma, across 0.125–0.75 mg doses", "value": "380 to 420", "unit": "h"}, {"measurement": "period of accumulation to steady state", "setting": "[3]; humans, inferred from long t1/2", "value": "approximately 10 weeks"}, {"measurement": "mild AEs, subjects", "setting": "healthy subjects [4]; 0.125 mg", "value": 8, "unit": "subjects"}, {"measurement": "moderate AEs, subjects", "setting": "healthy subjects [4]; 0.125 mg", "value": 1, "unit": "subjects"}, {"measurement": "mild AEs, subjects", "setting": "healthy subjects [4]; 0.25 mg", "value": 4, "unit": "subjects"}, {"measurement": "mild AEs, subjects", "setting": "healthy subjects [4]; 0.5 mg", "value": 9, "unit": "subjects"}, {"measurement": "moderate AEs, subjects", "setting": "healthy subjects [4]; 0.5 mg", "value": 1, "unit": "subjects"}, {"measurement": "mild AEs, subjects", "setting": "healthy subjects [4]; 0.75 mg", "value": 7, "unit": "subjects"}, {"measurement": "moderate AEs, subjects", "setting": "healthy subjects [4]; 0.75 mg", "value": 1, "unit": "subjects"}, {"measurement": "number of subjects reporting AEs", "setting": "healthy subjects [4]; [11]", "value": 28, "unit": "subjects"}, {"measurement": "total number of AEs reported", "setting": "healthy subjects [4]; [11]", "value": 74, "unit": "AEs"}, {"measurement": "severe AEs or serious AEs", "setting": "healthy subjects [4]; healthy subjects, during the study", "value": "no severe AEs or serious AEs"}]}, {"smiles": "CCCCCCCCc1ccc(CCC(N)(CO)CO)cc1", "note": "[Fingolimod, fingolimod]", "values": [{"measurement": "effect on cardiac Na+ and Ca2+ channels", "setting": "[5]", "value": "did not affect"}, {"measurement": "decrease in heart rate", "setting": "humans [6]", "value": 6.2, "unit": "bpm"}, {"measurement": "lymphocyte counts decreased below the baseline", "setting": "humans [7]; 0.5 mg, RRMS patients, ref Kappos et al., 2010", "value": 73, "unit": "%"}]}, {"smiles": "CCCCCCCCc1ccc(CC[C@](N)(CO)COP(=O)(O)O)cc1", "note": "[Fingolimod‐P, Fingolimod phosphate]", "values": [{"measurement": "EC50", "setting": "human S1P4 receptor; read-out: EC50 values (95% CI), S1P4, agonist activity, intracellular Ca2+ mobilization, geometric mean", "value": 66.3, "unit": "nM"}, {"measurement": "heart AUC0–last", "setting": "[8]", "value": "17 182 ng·h·g^−1"}, {"measurement": "heart Cmax", "setting": "[8]", "value": 479, "unit": "ng/g"}, {"measurement": "plasma AUC0–last", "setting": "[8]", "value": 556, "unit": "ng·h/mL"}, {"measurement": "effect on cardiac Na+ and Ca2+ channels", "setting": "[5]", "value": "did not affect"}]}, {"smiles": "CCCCCCCCCCCCC/C=C/[C@@H](O)[C@@H](N)COP(=O)(O)O", "note": "[S1P, sphingosine 1‐phosphate]", "values": [{"measurement": "EC50", "setting": "human S1P1 receptor", "value": 0.18, "unit": "nM"}, {"measurement": "EC50", "setting": "human S1P3 receptor", "value": 0.16, "unit": "nM"}, {"measurement": "EC50", "setting": "human S1P4 receptor", "value": 82.7, "unit": "nM"}, {"measurement": "GIRK current reached, of the maximal current increase evoked by carbachol", "setting": "[9]", "value": "more than 90%"}]}, {"smiles": "CC(C)Oc1ccc(-c2nc(-c3cccc4c3CC[C@@H]4NCCO)no2)cc1C#N", "note": "[ozanimod]", "values": [{"measurement": "lymphocyte count decrease from baseline", "setting": "humans [7]; 1 mg, healthy volunteers, ref Olson et al., 2013, Sandborn et al., 2015", "value": 65, "unit": "%"}, {"measurement": "t1/2", "setting": "[10]", "value": 17.1, "unit": "h"}]}, {"smiles": "CCC/N=C1\\S/C(=C\\c2ccc(OC[C@H](O)CO)c(Cl)c2)C(=O)N1c1ccccc1C", "note": "[ponesimod]", "values": [{"measurement": "decrease in the lymphocyte count", "setting": "humans [7]; 20 mg, Phase II", "value": 56, "unit": "%"}, {"measurement": "decrease in the lymphocyte count", "setting": "humans [7]; 40 mg, Phase II", "value": 65, "unit": "%"}, {"measurement": "t1/2", "setting": "[10]", "value": "21.7 to 33.4", "unit": "h"}]}, {"smiles": "CCc1cc(/C(C)=N/OCc2ccc(C3CCCCC3)c(C(F)(F)F)c2)ccc1CN1CC(C(=O)O)C1", "note": "[siponimod]", "values": [{"measurement": "lymphocyte count decrease", "setting": "humans [7]; 2 mg, RRMS patients, Phase II, ref Selmaj et al., 2013", "value": 70, "unit": "%"}, {"measurement": "t1/2", "setting": "[10]", "value": "21.9 to 36.3", "unit": "h"}]}]}
